# Rpn11 inh = inhibitors of human proteasome Rpn11 | O00487 | human 26S proteasome, Ub4-pepOG fluorescence polarization; 20S core pre-blocked with epoxomicin | inhibition, % at 20 µM | 360,000 tested, 0.59% active | AID 588493;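 active means inhibition at 20 µM, scaled to each plate's controls, above about 33%, limit read from the data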
# Target sequence (O00487 whole entry, looked up): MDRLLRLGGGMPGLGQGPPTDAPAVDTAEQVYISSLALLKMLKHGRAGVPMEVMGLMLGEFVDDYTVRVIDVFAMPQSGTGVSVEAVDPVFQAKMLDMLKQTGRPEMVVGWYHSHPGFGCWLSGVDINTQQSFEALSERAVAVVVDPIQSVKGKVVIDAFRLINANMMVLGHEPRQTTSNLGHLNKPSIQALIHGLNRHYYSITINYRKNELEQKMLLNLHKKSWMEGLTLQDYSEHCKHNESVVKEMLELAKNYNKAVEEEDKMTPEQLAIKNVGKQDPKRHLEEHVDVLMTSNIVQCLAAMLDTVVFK
# UCH37 DUB inh = inhibitors of human deubiquitinating enzyme UCH37 | 330,000 tested, 0.33% active | inhibition, % (test concentration not listed) | purified proteasome/UCH37, Ub-AMC cleavage fluorescence | Q9Y5K5;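 active means mean inhibition over replicate wells above about 20%, limit read from the data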;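 further: 0% = compound-free wells with enzyme and 100% = wells lacking proteasome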
# Target sequence (Q9Y5K5 whole entry, looked up): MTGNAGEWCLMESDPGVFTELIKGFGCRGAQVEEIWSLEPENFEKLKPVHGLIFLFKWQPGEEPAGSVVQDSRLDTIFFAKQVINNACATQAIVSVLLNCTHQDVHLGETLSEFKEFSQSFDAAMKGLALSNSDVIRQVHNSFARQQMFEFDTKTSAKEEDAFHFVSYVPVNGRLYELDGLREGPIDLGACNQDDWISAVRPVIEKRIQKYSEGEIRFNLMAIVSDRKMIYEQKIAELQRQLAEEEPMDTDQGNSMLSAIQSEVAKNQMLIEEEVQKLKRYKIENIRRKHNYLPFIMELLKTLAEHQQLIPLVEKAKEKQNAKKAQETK
#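 system = Proteasome-associated human UCH37 deubiquitinase | amount = 0.15 nM proteasome as dispensed | medium = pH 7.4 Tris-HCl (50 mM) with ovalbumin, ATP-MgCl2, DTT | incubation = 30 min preincubation with enzyme, 25 min cleavage at room temperature | detection = AMC fluorescence 355/460 nm | read-out basis = percent inhibition | controls = no-proteasome and no-compound wells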
# PLCg1 inh = blocks human PLC-gamma1 enzyme activity. purified PLC-gamma1, fluorogenic substrate, fluorescence. inhibition, % at 12.2 µM. 370,000 tested, 0.84% active; in the data active means inhibition above about 9.5%
# PLCb3 inh = blocks human PLC-beta3 enzyme activity; Q01970; Purified PLC-beta3, fluorogenic substrate, fluorescence; inhibition, % at 12.2 µM; 370,000 tested, 0.18% active; AID 720704;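 further: 0% = median of compound wells on plate and 100% = full blocker control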
# Rpn11 inh conf = Rpn11 inhibition confirmation, single concentration. shares compounds with Rpn11 inh. purified human 26S proteasome, Ub4-pepOG fluorescence polarization; proteasome pretreated with epoxomicin. inhibition, % at 20 µM. 1,900 tested, 29% active. AID 602318; in the data active means inhibition above about 40%
# MMP-2 counter = blocks human MMP-2, flagging nonselective RPN11 hits | shares compounds with Rpn11 inh | recombinant MMP-2, FRET peptide cleavage fluorescence | inhibition, % at 20 µM | 1,900 tested, 4% active | AID 602330; in the data active means inhibition above about 40%;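 further: human MMP-2 activated beforehand with APMA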
# Thrombin FP = thrombin (bovine) inhibition counter-screen; shares compounds with Rpn11 inh; bovine thrombin cleavage of Ub4-pepOG, fluorescence polarization; inhibition, % at 20 µM; 1,900 tested, 13% active;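 active means mean inhibition at least 40% at 20 µM, or signal 3 deviations below plate average, so some actives read negative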;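 further: plate controls were thrombin with DMSO for no effect and buffer wells lacking thrombin for full effect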
# PLCgamma1 ctr = counter-screen for PLC-beta3 inhibitors: inhibitors of human PLC-gamma1. shares compounds with PLCg1 inh. purified PLC-gamma1, fluorogenic substrate, fluorescence. inhibition, % at 12.3 µM. 3,300 tested, 3.1% active. AID 743258; in the data active means inhibition above about 9.5%
# PLCbeta3 conf = confirmation of human PLC-beta3 inhibitors; shares compounds with PLCg1 inh; purified PLC-beta3, fluorogenic substrate fluorescence; inhibition, % at 12.3 µM; 3,300 tested, 1% active
# Active calls of the source: *; . = not tested or not shown. This is a sample that favours compounds with a hit; in the whole collection about 1.7% have one here. Unless noted, no stated cut-off is given here; in the data, active means inhibition above about 11%; inactive means the rest.
SMILES,Rpn11 inh,UCH37 DUB inh,PLCg1 inh,PLCb3 inh,PLCgamma1 ctr,PLCbeta3 conf,others
CC(C)Cn1c(N)c(C(=O)COC(=O)c2cc(-c3ccccc3)nc3ccccc23)c(=O)n(C)c1=O,5.4,-0.7,1.3,1.8,.,.,
CC(C)(C)c1ccc(/C=N/NC(=S)NC2CCCCC2)cc1,4.2,.,11.2*,5.9,0.6,-3.7,
Cc1sc2nc(CSc3nc4ccccc4c(=O)n3CCCN3CCOCC3)[nH]c(=O)c2c1C,50.2*,-0.1,-17.7,-26.0,.,.,Rpn11 inh conf=89.2*;MMP-2 counter=-32.9;Thrombin FP=38.4
O=C(CCCN1C(=O)/C(=C\c2ccco2)SC1=S)Nc1ccc(O)cc1C(=O)O,40.3*,.,9.6*,-24.8,-11.2,-24.1,Rpn11 inh conf=7.8;MMP-2 counter=27.0;Thrombin FP=-3.0
O=C(O)CCCNc1cc(N2CCN(C(=O)c3ccco3)CC2)c2noc3c2c1C(=O)c1ccccc1-3,.,.,-6.1,-13.7,.,.,
Nc1nonc1C(=O)N/N=C/c1cccc([N+](=O)[O-])c1,-2.0,.,-0.6,0.6,.,.,
Cn1c(=O)cc(C(=O)NN=Cc2ccc(F)cc2)[nH]c1=O,.,8.8,.,.,.,.,
O=C(COC(=O)/C=C/c1cccc(F)c1)Nc1ccccc1,-6.9,1.5,0.2,-1.4,.,.,
Cc1ccc(NC(=O)CN2C(=O)N/C(=C/c3cc(C)n(-c4ccc(C(=O)O)cc4)c3C)C2=O)cc1,1.0,10.3,-28.9,-33.7,.,.,
CCC(Sc1nc(C)cc(C)n1)C(=O)Nc1cc(C)on1 (stereo not drawn),1.1,1.3,11.2*,10.9*,-5.9,-1.2,
CCc1cccc(C)c1NC(=O)CON=C(C)c1cc2ccccc2o1,.,4.2,.,.,.,.,
Cc1cc(C(F)(F)F)c(C#N)c(SCC(=O)Nc2nc3cc(Br)ccc3s2)n1,52.9*,1.8,-73.2,-76.1,.,.,Rpn11 inh conf=29.7;MMP-2 counter=7.4;Thrombin FP=-12.7
CN(C)CCCNS(=O)(=O)c1ccc(NC2CCCCCC2)c([N+](=O)[O-])c1,-0.5,4.9,15.0*,-4.3,-2.4,4.0,
CCC(OC(=O)C(NC(=O)c1ccccc1)c1ccccc1)C(=O)Nc1cc(C)on1 (stereo not drawn),-2.5,0.7,12.4*,-0.2,-7.7,-10.2,
O=C1Nc2cc(C(=O)NCCCN3CCCC3)ccc2S/C1=C\c1ccccc1,6.9,8.0,-24.2,-42.3,.,.,
Cc1cc(SCCC(=O)O)nc2ccccc12,-6.5,0.5,-1.8,3.1,.,.,
N#Cc1ccc(-c2ccc(OCC(=O)NCC(=O)Nc3ccc(F)c(F)c3F)cc2)cc1,143.6*,-15.3,2.2,-1.9,.,.,Rpn11 inh conf=96.7*;MMP-2 counter=-29.7;Thrombin FP=-5.3
O=C(COc1ccc(-c2ccccc2)cc1)NN=Cc1cc(O)ccc1Br,.,0.6,.,.,.,.,
CNC(=O)CN1C(=O)CSc2ncccc21,-9.3,5.2,3.7,14.1*,1.7,1.8,
Cc1cccc(C)c1NC(=O)Cn1cnc2c(=O)n(C)c(=O)n(C)c21,0.5,4.6,5.5,0.6,.,.,
COCCNC(=O)Cn1nc(-c2ccc(Cl)cc2)c2ccccc2c1=O,-5.3,1.0,11.6*,3.3,-3.4,-0.6,
NS(=O)(=O)c1ccc(NS(=O)(=O)c2ccc(NC(=O)c3ccc(-c4ccccc4)cc3)cc2)cc1,119.3*,.,-0.5,-4.6,.,.,Rpn11 inh conf=109.3*;MMP-2 counter=32.4;Thrombin FP=100.6*
C[C@H]1CCC(=O)N([C@H](COc2ccccc2)Cc2ccccc2)CC1,-2.3,1.7,11.0*,2.1,-8.6,-3.0,
CCOC(=O)c1c(NC(=O)C(=O)NN=Cc2ccc(O)c(OC)c2)sc2c1CCCCC2,.,-6.8,.,.,.,.,
CCc1cc(C(=O)NNC(=S)NCc2ccccc2)cs1,0.4,0.7,1.4,7.9,.,.,
SMILES,Rpn11 inh,UCH37 DUB inh,PLCg1 inh,PLCb3 inh,PLCgamma1 ctr,PLCbeta3 conf,others
CC(C)N1CCC(=NNc2ccc(S(=O)(=O)N3CCOCC3)cc2[N+](=O)[O-])CC1,-4.7,6.3,-0.4,-1.6,.,.,
OC(CCN1CCCCC1)(c1ccccc1)C1C[C@@H]2C=C[C@H]1C2 (stereo partly drawn),-11.9,6.8,1.2,4.9,.,.,
O=C(NCc1ccco1)c1ccc(Br)c(S(=O)(=O)N2CCCCC2)c1,-2.2,1.8,11.0*,9.4,-1.9,0.8,
COc1ccc(C=NNc2nc(C)cc(=O)[nH]2)cc1OC,.,7.3,.,.,.,.,
Nc1ccc(O)c([N+](=O)[O-])c1,-2.3,4.0,21.1*,6.9,19.2*,1.4,
Brc1ccc(-c2ccc(C=NNc3nc4ccccc4[nH]3)o2)cc1,.,-125.3,.,.,.,.,
C=CCc1ccc(OCCOc2cccc(C=Nn3cnnc3)c2)c(OC)c1,.,5.7,.,.,.,.,
CC(=O)Nc1ccc(S(=O)(=O)N2c3ccc(F)cc3CCC2C)cc1 (stereo not drawn),-3.3,4.3,10.0*,-4.1,-6.6,-3.3,
CN1C(=O)C(O)(CC(=O)/C=C/c2ccco2)c2ccccc21 (stereo not drawn),-1.6,4.6,1.9,13.7*,-3.7,-2.0,
COc1ccccc1NS(=O)(=O)c1ccc(N/N=C(\C)C(C)C)c([N+](=O)[O-])c1,-3.6,.,9.9*,12.9*,7.6,3.1,
O=[N+]([O-])c1ccc(-c2ccc(/C=N/Nc3nc(N4CCCCC4)nc(N4CCCCC4)n3)o2)cc1,57.5*,.,2.2,0.4,.,.,Rpn11 inh conf=-1.0;MMP-2 counter=-19.8;Thrombin FP=-13.5
CCOCCCNC(=O)/C(C#N)=C/c1ccc([N+](=O)[O-])o1,37.2*,-40.2,-34.2,-55.8,.,.,Rpn11 inh conf=18.1;MMP-2 counter=-30.9;Thrombin FP=18.4
COc1ccc2ccccc2c1C1CC(=O)N2CN(C)CSC2=C1C#N (stereo not drawn),6.3,5.8,11.3*,4.3,-8.2,-8.6,
CC(=NNC(=O)c1c(C)nc2ccccn12)c1cccc([N+](=O)[O-])c1,.,4.8,.,.,.,.,
Cc1cc(C=NNC(N)=O)c(C)c(CO)c1,.,-0.1,.,.,.,.,
CS(=O)(=O)c1ccc(C(=O)OCC(=O)NCc2cccs2)cc1[N+](=O)[O-],41.0*,6.0,3.0,-1.8,.,.,Rpn11 inh conf=-23.5;MMP-2 counter=-31.8;Thrombin FP=-32.8
O=C(C=NO)NCCCNCc1ccccc1,.,-0.4,.,.,.,.,
COc1ccccc1NC(=O)C1=C(C)NC(=O)NC1c1ccccc1[N+](=O)[O-] (stereo not drawn),52.4*,0.9,-21.6,-38.7,.,.,Rpn11 inh conf=-2.1;MMP-2 counter=-24.6;Thrombin FP=-22.8
COc1ccc(OC)c(S(=O)(=O)NCCCN2CCOCC2)c1,1.6,2.2,11.9*,-2.3,-6.9,-0.7,
CNCC(=O)Nc1ccc(Cl)c(C(F)(F)F)c1,-6.9,2.5,1.6,0.1,.,.,

# Screens as filed in PubChem.
